The values below come from ChEMBL document CHEMBL1212913, “Quinazolin-4-one derivatives: A novel class of noncompetitive NR2C/D subunit-selective N-methyl-D-aspartate receptor antagonists” (J Med Chem, 2010).

pIC50: −log10 of the molar value. Calls of active or inactive are those of the source. The calls are words filed in the database; no cut-off is given here. A value given as a limit tells only on which side of the number the result lay.

In assay [1] the target is Glutamate NMDA receptor; Grin1/Grin2a (Rattus norvegicus, UniProt P35439+Q00959). Description: Antagonist activity at rat recombinant NR1-NR2A receptor expressed in Xenopus oocytes at holding potential of -40mV by two-electrode voltage-clamp electrophysiology. The format is functional, cell-based, Oocyte. The conditions noted are these: read-out: IC50. Summed up: (§1)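 Oocytes expressing rat NR1-1a with NR2A, NR2B, NR2C or NR2D, clamped at −40 mV in Ba2+/HEPES recording solution pH 7.4, 23°C. Current evoked by 100 μM glutamate plus 30 μM glycine. Final DMSO 0.05-0.5%, 5-7 inhibitor concentrations, ≥4 oocytes each. IC50 from Hill fit of normalized mean composite data. […] Some NR2A oocytes given BAPTA-AM or K-BAPTA.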
(In general: In two-electrode clamp one electrode senses voltage and the other passes current.)

The target of assay [2] is Glutamate NMDA receptor; Grin1/Grin2b (Rattus norvegicus, UniProt P35439+Q00960). Description: Antagonist activity at rat recombinant NR1-NR2B receptor expressed in Xenopus oocytes at holding potential of -40mV by two-electrode voltage-clamp electrophysiology. It counts as functional, cell-based, Oocyte. The conditions noted are these: read-out: IC50. The essentials: as §1
Glutamate NMDA receptor; Grin1/Grin2b, sequence (Q00960 whole entry, other chains not shown): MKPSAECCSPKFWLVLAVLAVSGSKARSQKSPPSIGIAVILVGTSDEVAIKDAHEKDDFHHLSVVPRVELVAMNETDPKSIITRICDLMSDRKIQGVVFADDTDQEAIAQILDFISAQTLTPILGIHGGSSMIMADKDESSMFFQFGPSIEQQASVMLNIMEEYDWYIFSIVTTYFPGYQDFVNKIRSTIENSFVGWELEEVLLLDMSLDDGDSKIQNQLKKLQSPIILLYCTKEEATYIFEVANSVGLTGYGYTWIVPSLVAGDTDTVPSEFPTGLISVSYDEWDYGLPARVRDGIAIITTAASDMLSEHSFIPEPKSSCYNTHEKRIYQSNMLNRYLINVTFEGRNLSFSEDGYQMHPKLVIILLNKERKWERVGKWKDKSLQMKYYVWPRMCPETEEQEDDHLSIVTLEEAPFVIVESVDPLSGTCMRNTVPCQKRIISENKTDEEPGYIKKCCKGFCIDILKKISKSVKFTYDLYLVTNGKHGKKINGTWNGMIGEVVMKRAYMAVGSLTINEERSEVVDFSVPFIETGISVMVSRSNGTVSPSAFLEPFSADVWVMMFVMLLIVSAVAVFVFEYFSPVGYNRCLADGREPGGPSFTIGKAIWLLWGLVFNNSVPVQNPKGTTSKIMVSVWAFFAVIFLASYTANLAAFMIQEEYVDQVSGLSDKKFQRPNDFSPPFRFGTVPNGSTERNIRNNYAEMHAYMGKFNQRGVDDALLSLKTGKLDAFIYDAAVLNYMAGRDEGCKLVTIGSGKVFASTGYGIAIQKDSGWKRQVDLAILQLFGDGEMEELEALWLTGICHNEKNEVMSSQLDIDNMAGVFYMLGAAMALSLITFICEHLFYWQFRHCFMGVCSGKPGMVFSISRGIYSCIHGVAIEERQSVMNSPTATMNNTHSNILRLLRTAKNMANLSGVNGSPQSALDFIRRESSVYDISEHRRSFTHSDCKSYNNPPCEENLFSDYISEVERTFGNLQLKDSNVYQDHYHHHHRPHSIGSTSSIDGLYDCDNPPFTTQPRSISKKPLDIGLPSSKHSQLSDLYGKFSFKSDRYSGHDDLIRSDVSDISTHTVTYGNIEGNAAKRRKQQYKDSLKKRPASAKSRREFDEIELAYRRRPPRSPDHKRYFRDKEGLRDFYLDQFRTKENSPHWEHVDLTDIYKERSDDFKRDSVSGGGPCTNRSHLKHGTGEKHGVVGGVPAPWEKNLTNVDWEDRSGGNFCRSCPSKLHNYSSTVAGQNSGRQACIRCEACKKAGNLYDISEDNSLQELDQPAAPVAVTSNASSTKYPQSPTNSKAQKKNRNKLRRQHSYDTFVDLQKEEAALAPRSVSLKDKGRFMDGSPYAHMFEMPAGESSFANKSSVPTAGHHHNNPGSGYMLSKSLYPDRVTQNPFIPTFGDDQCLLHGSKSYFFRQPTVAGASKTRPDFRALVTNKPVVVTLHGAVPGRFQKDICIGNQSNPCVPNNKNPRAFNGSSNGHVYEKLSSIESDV

Assay [3] concerns the target Glutamate NMDA receptor; Grin1/Grin2c (Rattus norvegicus, UniProt P35439+Q00961). Kind of assay: Antagonist activity at rat recombinant NR1-NR2C receptor expressed in Xenopus oocytes at holding potential of -40mV by two-electrode voltage-clamp electrophysiology. The format is functional, cell-based, Oocyte. Summed up:
as §1

The target of assay [4] is Ionotropic glutamate receptor NMDA 1/2D (Rattus norvegicus, UniProt P35439+Q62645). Description: Antagonist activity at rat recombinant NR1-NR2D receptor expressed in Xenopus oocytes at holding potential of -40mV by two-electrode voltage-clamp electrophysiology. It counts as functional, cell-based, Oocyte. Summed up:
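Oocytes expressing rat NR1-1a with NR2A, NR2B, NR2C or NR2D, clamped at −40 mV in Ba2+/HEPES recording solution pH 7.4, 23°C. Current evoked by 100 μM glutamate plus 30 μM glycine. Final DMSO 0.05-0.5%, 5-7 inhibitor concentrations, ≥4 oocytes each. IC50 from Hill fit of normalized mean composite data. Some NR2A oocytes given BAPTA-AM or K-BAPTA.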

The target in assay [5] is Glutamate receptor 1 (Rattus norvegicus, UniProt P19490). Description: Antagonist activity at rat recombinant GLuR1 expressed in Xenopus oocytes assessed as inhibition of glutamate-induced current by two-electrode voltage-clamp electrophysiology. The format is functional, cell-based, Oocyte. Summed up: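 Two-electrode voltage clamp at −40 mV on Xenopus oocytes expressing rat GluR1, perfused with 90 NaCl, 1.0 KCl, 0.5 BaCl2, 0.005 EDTA, 10 HEPES (mM), pH 7.4, 23°C; activated by 100 μM glutamate. From 20 mM DMSO stocks, 5-7 concentrations, ≥4 oocytes each. Hill fit to mean composite curves normalized to control, minimum usually fixed at 0. Response >75% at 100 μM reported as >300 μM.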
Glutamate receptor 1, sequence (P19490 whole entry, the tested form may be a part): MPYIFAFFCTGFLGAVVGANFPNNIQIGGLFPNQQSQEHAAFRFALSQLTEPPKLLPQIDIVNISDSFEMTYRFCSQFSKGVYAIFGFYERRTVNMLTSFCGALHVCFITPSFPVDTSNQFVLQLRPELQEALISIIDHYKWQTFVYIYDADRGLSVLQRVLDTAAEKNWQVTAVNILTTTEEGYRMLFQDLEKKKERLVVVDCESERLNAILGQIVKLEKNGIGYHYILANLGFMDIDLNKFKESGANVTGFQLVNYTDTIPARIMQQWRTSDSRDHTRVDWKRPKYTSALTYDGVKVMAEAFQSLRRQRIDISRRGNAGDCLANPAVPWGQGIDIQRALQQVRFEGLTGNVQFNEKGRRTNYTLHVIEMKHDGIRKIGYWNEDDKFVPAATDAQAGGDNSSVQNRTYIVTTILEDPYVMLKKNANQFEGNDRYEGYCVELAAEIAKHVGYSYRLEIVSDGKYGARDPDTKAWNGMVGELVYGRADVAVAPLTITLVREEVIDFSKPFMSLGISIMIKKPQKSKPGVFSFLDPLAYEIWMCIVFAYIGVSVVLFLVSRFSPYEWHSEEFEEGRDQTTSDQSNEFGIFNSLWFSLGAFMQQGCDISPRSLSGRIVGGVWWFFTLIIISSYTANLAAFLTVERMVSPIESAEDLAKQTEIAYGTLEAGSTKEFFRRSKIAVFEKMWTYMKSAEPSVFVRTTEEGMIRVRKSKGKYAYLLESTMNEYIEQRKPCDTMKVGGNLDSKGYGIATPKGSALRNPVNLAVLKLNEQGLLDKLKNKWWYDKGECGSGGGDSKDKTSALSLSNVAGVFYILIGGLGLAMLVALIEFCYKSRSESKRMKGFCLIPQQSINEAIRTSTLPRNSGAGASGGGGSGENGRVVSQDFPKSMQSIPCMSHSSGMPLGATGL

In assay [6] the target is Glutamate receptor ionotropic, kainate 2 (Rattus norvegicus, UniProt P42260). Kind of assay: Antagonist activity at rat recombinant GLuR6 expressed in Xenopus oocytes assessed as inhibition of glutamate-induced current by two-electrode voltage-clamp electrophysiology. The format is functional, cell-based. The conditions noted are these: oocyte. The essentials: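 Rat GluR6 expressed in Xenopus oocytes, pretreated with 10 μM concanavalin A for 10 min, then activated by 100 μM glutamate. Cells were held at −40 mV in 90 mM NaCl, 1.0 KCl, 0.5 BaCl2, 0.005 EDTA and 10 HEPES, pH 7.4, at 23°C. Compounds were diluted from 20 mM DMSO stocks, final DMSO 0.05-0.5%. Concentration-effect curves were recorded.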
Glutamate receptor ionotropic, kainate 2, sequence (P42260 whole entry): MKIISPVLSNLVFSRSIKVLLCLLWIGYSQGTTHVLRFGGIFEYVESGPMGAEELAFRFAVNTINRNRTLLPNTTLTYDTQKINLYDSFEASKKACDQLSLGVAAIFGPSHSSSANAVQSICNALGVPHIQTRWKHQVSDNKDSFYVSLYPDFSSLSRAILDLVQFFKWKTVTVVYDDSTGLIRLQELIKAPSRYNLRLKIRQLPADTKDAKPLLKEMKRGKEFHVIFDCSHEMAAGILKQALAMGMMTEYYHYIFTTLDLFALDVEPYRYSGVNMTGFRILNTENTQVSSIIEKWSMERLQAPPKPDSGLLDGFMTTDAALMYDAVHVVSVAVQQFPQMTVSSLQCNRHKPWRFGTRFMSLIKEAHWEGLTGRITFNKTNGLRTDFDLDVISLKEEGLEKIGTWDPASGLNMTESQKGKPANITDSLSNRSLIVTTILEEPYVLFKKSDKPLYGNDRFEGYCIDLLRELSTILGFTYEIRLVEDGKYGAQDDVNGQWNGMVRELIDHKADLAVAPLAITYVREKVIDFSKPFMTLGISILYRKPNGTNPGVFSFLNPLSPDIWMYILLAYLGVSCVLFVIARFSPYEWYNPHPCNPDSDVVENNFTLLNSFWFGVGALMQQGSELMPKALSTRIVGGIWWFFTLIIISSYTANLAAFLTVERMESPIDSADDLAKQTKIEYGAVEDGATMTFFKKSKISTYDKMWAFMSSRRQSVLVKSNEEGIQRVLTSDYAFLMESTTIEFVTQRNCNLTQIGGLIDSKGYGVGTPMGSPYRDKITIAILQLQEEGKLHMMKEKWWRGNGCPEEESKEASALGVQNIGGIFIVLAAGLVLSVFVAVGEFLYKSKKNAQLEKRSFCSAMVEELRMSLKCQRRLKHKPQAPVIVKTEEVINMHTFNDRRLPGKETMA

The target of assay [7] is T1, Ionotropic glutamate receptor NMDA 1/2D (Rattus norvegicus) (UniProt P35439+Q62645). Description: Antagonist activity at rat recombinant NR1-NR2D receptor expressed in Xenopus oocytes at 10 uM at holding potential of -40mV by two-electrode voltage-clamp electrophysiology. It counts as functional, cell-based. The conditions noted are these: Oocyte.
Assay [8] has as its target T1, Ionotropic glutamate receptor NMDA 1/2D (Rattus norvegicus). Description: Antagonist activity at rat recombinant NR1-NR2D receptor expressed in Xenopus oocytes at 10 uM at holding potential of +40mV by two-electrode voltage-clamp electrophysiology. The conditions noted are these: Oocyte. The format is functional, cell-based.
Assay [9] has the same target. Description: Antagonist activity at rat recombinant NR1-NR2D receptor expressed in Xenopus oocytes at 30 uM at holding potential of -40mV by two-electrode voltage-clamp electrophysiology in presence of up to 1000/300 uM of glutamate/glycine. The format is functional, cell-based. The note with it: Oocyte. The essentials: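 NR1/NR2D oocytes held at −40 mV. Inhibition by 30 μM compound was compared with glutamate/glycine at 100/30 μM and raised to 1000/300 μM, to test whether higher agonist surmounts block. n=4.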

Assay [10] is filed under the species Rattus norvegicus. Kind of assay: Selectivity ratio of IC50 for rat recombinant GLuR1 to IC50 for rat recombinant NR1-NR2D receptor. Summed up:
(§2)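 Ratio of fitted IC50 values, either NR2A/NR2D or GluR1/NR2D, from two-electrode voltage-clamp Hill fits in oocytes. Where noted, calculated from IC50 values rounded to the nearest μM.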

The species entered for assay [11] is Rattus norvegicus. Kind of assay: Selectivity ratio of IC50 for rat recombinant NR1-NR2A receptor to IC50 for rat recombinant NR1-NR2D receptor. Summed up:
as §2

Glutamate NMDA receptor; Grin1/Grin2c, sequence (Q00961 whole entry, other chains not shown): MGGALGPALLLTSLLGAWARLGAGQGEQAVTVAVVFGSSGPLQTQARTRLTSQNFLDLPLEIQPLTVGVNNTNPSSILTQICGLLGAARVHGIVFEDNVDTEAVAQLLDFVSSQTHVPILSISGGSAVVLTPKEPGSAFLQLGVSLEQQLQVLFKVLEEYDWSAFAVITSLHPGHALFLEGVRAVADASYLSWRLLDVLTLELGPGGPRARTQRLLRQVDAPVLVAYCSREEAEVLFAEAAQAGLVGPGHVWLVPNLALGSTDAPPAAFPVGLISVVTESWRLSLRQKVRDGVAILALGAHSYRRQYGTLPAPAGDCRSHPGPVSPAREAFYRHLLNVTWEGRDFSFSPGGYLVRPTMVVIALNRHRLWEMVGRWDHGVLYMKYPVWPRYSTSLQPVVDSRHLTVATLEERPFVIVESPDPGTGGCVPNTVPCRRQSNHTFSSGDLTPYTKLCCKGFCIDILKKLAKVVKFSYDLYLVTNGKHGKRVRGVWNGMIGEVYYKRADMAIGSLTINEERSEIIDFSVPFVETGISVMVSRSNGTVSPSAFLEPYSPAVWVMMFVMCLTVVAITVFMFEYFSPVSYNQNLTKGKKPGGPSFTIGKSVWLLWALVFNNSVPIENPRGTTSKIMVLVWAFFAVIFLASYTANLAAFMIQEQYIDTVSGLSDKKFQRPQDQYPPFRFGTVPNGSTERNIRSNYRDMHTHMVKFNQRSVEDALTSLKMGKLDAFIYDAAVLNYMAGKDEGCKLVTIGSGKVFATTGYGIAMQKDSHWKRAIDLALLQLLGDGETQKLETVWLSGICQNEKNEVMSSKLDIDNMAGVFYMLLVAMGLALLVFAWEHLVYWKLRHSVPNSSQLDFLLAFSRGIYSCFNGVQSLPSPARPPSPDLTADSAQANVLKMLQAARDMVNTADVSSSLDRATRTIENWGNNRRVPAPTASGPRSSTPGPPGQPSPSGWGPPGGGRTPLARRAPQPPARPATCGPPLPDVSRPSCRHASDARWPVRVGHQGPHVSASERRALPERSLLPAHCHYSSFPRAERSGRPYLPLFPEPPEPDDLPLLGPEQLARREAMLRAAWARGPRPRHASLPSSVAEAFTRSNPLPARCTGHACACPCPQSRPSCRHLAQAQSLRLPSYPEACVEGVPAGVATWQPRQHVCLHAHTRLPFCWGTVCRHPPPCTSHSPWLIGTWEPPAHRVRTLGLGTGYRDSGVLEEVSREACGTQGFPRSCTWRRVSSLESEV

As to `COc1ccc(-n2c(/C=C/c3ccc([N+](=O)[O-])cc3)nc3ccccc3c2=O)cc1`, the pIC50 (commonly −log10 of the IC50, conventionally taken in molar units) in assay [1] was less than 3.52; in assay [2], 4.01; in [3], 3.74; in assay [4] it was 3.66; in assay [5], less than 3.52. Further, in [6], the IC50 result was “Not Active”.

Regarding `O=C(O)c1ccc(-n2c(/C=C/c3cccc([N+](=O)[O-])c3)nc3ccccc3c2=O)cc1`, the pIC50 was 4.68 in assay [1]; 4.52 in assay [2]; 4.92 in [3]; 5.05 in assay [4]; 4.49 in assay [5]. Besides, the IC50 result in assay [6] is given as “Not Active”. The outcome in assay [7], in assay [8] and in assay [9] was Active.

Regarding `COc1ccc(-n2c(/C=C/c3ccccc3[N+](=O)[O-])nc3ccccc3c2=O)cc1`, the pIC50 in assay [1] is less than 3.52; in assay [3], 3.84; in assay [4], 3.90; in assay [5] it was 3.65. The IC50 result in assay [6] is reported as “Not Active”.

Turning to `O=C(O)c1cccc(-n2c(/C=C/c3cccc([N+](=O)[O-])c3)nc3ccccc3c2=O)c1`, the pIC50 in [1] was 4.00; in [2], 4.16; in [3] it was 4.72; in assay [4] it was 4.82; in assay [5], 4.49. Further, the IC50 result in assay [6] is on record as “Not Active”.

Take `COc1cccc(-n2c(/C=C/c3cccc([N+](=O)[O-])c3)nc3ccccc3c2=O)c1`: the pIC50 is less than 3.52 in assay [1]; 3.58 in assay [2]; 3.69 in [3]; 3.73 in assay [4]; less than 3.52 in assay [5]. Moreover, the Ratio IC50 in [10] and in assay [11] was 2 each time. For the same molecule, in assay [6], the IC50 entry is listed as “Not Active”.

For the molecule `O=C(O)c1cccc(-n2c(/C=C/c3ccc([N+](=O)[O-])cc3)nc3ccccc3c2=O)c1`, the pIC50 in [1] was 3.87; in assay [2] it was 3.75; in assay [3] it was 4.48; in [4], 4.57; in [5] it was less than 3.52. The IC50 result in [6] is “Not Active”.

For `O=C(O)c1ccccc1-n1c(/C=C/c2ccc([N+](=O)[O-])cc2)nc2ccccc2c1=O`, the negative-log IC50 (pIC50) was less than 3.52 in [1]; 3.71 in assay [2]; less than 3.52 in assay [3]; 3.56 in [4]; less than 3.52 in assay [5]. In assay [6], the IC50 result is listed as “Not Active”.

As for `O=C(O)c1ccccc1-n1c(/C=C/c2cccc([N+](=O)[O-])c2)nc2ccccc2c1=O`, the negative logarithm of the IC50 (pIC50) in assay [1] was less than 3.52; in assay [2], 3.63; in [3] it was 3.59; in assay [4], 3.83; in assay [5], less than 3.52. Also, the IC50 result in [6] is listed as “Not Active”.

On to `COc1ccccc1-n1c(/C=C/c2ccccc2[N+](=O)[O-])nc2ccccc2c1=O`, for which the pIC50 in [1] is 5.40; in [2], 5.15; in assay [3], 5.40; in assay [4], 5.30; in assay [5], 4.85. The IC50 entry in [6] is “Not Active”.

In the case of `COc1ccccc1-n1c(/C=C/c2ccc([N+](=O)[O-])cc2)nc2ccccc2c1=O`, the pIC50 in assay [1] is less than 3.52; in [2], less than 3.52; in [3] it was less than 3.52; in [4], 3.54; in assay [5], less than 3.52. For the same molecule, the results for the Ratio IC50 in [10] and in assay [11] were 1 and greater than 1, respectively. In addition, the IC50 result in assay [6] is listed as “Not Active”.

With `COc1cccc(-n2c(/C=C/c3ccc([N+](=O)[O-])cc3)nc3ccccc3c2=O)c1`, the pIC50 in [1], in assay [3], in [4] and in assay [5] was less than 3.52 throughout. Further, in assay [10], the Ratio IC50 was found to be 1. Also, the IC50 result in assay [6] is “Not Active”.

Consider `O=C(O)c1ccc(-n2c(/C=C/c3ccc([N+](=O)[O-])cc3)nc3ccccc3c2=O)cc1`, for which the pIC50 in assay [1] was 4.19; in assay [2] it was 4.03; in assay [3], 4.82; in assay [4], 4.82; in assay [5], less than 3.52. Further, in assay [6], the IC50 result is given as “Not Active”.

`O=C(O)c1cccc(-n2c(/C=C/c3ccccc3[N+](=O)[O-])nc3ccccc3c2=O)c1`: the pIC50 in assay [1] was 4.77; in [2], 4.70; in [3], 5.10; in assay [4], 5.15; in [5], 5.30. For the same molecule, the IC50 entry in [6] was “Not Active”.

Regarding `O=C(O)c1ccc(-n2c(/C=C/c3ccccc3[N+](=O)[O-])nc3ccccc3c2=O)cc1`, the pIC50 in [1] is 4.96; in assay [2] it was 4.77; in assay [3], 5.10. Also, the IC50 result in assay [6] is “Not Active”.

In the case of `COc1ccccc1-n1c(/C=C/c2cccc([N+](=O)[O-])c2)nc2ccccc2c1=O`, the negative-log IC50 (pIC50) in assay [1], in assay [3], in [4] and in [5] was less than 3.52 throughout. Moreover, the Ratio IC50 in assay [10] was found to be 1. Further, the IC50 result in assay [6] is given as “Not Active”.

`COc1cccc(-n2c(/C=C/c3ccccc3[N+](=O)[O-])nc3ccccc3c2=O)c1`: the negative-log IC50 (pIC50) in [1], in assay [3], in [4] and in assay [5] was less than 3.52 in each case. Further, the Ratio IC50 in assay [10] was determined as 1. For the same molecule, the IC50 entry in [6] is reported as “Not Active”.

For the molecule `COc1ccc(-n2c(/C=C/c3cccc([N+](=O)[O-])c3)nc3ccccc3c2=O)cc1`, the pIC50 is less than 3.52 in assay [1]; less than 3.52 in assay [2]; 3.82 in assay [3]; 3.77 in assay [4]; 3.75 in assay [5]. The IC50 result in assay [6] is listed as “Not Active”.

On to `COc1ccc2nc(/C=C/c3cccc([N+](=O)[O-])c3)n(-c3ccc(C(=O)O)cc3)c(=O)c2c1`, for which the pIC50 in assay [1] was 3.64; in [2], less than 3.52; in [3] it was 5.22; in [4], 5.52; in assay [5], less than 3.52. Further, the values for the Ratio IC50 in [10] and in assay [11] were greater than 100 and 76, respectively.
